Variants at the floor of the assay were thinned out.
B1: tRNA (parent)
chain: GUUCCGUUGGCGUAAUGGUAACGCGUCUCCCUCCUAAGGAGAAGACUGCGGGUUCGAGUCCCGUACGGAACG

Variants of: B1
Assay: yeast fitness relative to wild type (ratio to wild type); higher = fitter; tRNA-Arg(CCU), competitive growth, 37 C, YPD
Method in brief: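 Amplicons of the tRNA-Arg(CCU) gene were sequenced, 100-nucleotide paired-end, from the start population and from each end population of a pooled yeast competition. The competition, in six parallel replicates, lasted 24 hours in YPD at 37°C. Fitness relative to wild type was calculated from changes in genotype frequencies. Genotypes had to have ≥ 100 starting reads, and estimates < 0.5 were set to 0.5.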

Row | Variant | yeast fitness
1 | GUUGCGUUGGCGUAAUGGUGACGCGUCUCCCUCCUAAGGAGAAGACUGCGGGUUCGAGUCCCGUACGGAACG | 0.966
2 | GUUCCGUUGGCGUAAUGGUAAUACGUCUCCCUCCUAAGGAGAAGACUGCGGGUUCGAGUCCCGUACGGAACG | 0.591
3 | GUUCCCUUGGCCUAAUGGUAACGCGUCUCCCUCCUAAGGAGAAGACAGCGGGUUCGAGUCCCGUACGGAACG | ≤ 0.5
4 | GUUCCGUUGGCGUAAUGGUUACGCGUCUGCCUCCUAAGGAGAAGACUGCGGGUUCGAGUCUCGUACGGAACG | ≤ 0.5
5 | GUUCCGUUGGCGUAGUGGUAACGCGUCUGCAUCCUAGGGAGAAGACUGCGGGUUCGAGUCCCGUACGGAACG | ≤ 0.5
6 | GUUCCGUUGGCGUAAUGGUAACGCGUCUCCCUCCUAAGGAGAAGACUGCGGGAUCGAGUCCCGUGCGGAACG | 0.571
7 | GUUCCGUUGGCGUAAUGGUAACGCGUCUCGCUCCAAAGGAGAAGAUUGCGAGUUCAAGUCCCGUACGGAACG | ≤ 0.5
8 | GUUCCGGUGGCGUAAUGGUAACGCGUCUCCCUCUUAAGGAGAAGACUGCGGGUUCGAGUACCGUACGGAACG | ≤ 0.5
9 | GUUCCGUUGGCGUAAUGGUAACGCGUCUCCCUCCUAAGGGGAGGACUGCGGGUUCGAGUCCGGUACGGAACG | ≤ 0.5
10 | GUUCCGUUGGCGUAAUGGUAUCGAGUCUCCCUCCUAAGGAGAAGACUGCGGGUUCGAGUCCCGUACGGGACG | ≤ 0.5
11 | GUUCGGUUGGCGUACUGGUAACGCGUCACCCUCCUAAGGACAAGACUGCGGGUUCGAGUCCCGGACGGAACG | ≤ 0.5
12 | GUACCGUUGGCGUAAUGGUAACGCAUCUCCCUCCUAAGGAGAAGACUGCGGGUUCGAGUCCCGUACGGCACG | 0.773
13 | GUUCCGUUGGCGUAAUGGUAGCGCGUAUCCCUCCUAAGCAGAAGACUGCGGGUUUGAGUCCCGUCCGGAACG | ≤ 0.5
14 | GUUCCGUUGACGUAAUGGUAACGCGUCUCUCUCUUAAGGAGGAGACUGCGGGUUCGAGUCCCGUACGGCGCG | ≤ 0.5
15 | GCUCCGUUGGCGUAAUGGUAAAGCGUCUCCCUCCUAAGGAGAAGACUGCGGGUUCGAGUCCCGUACGGAACG | 0.927
16 | GUUCCGCUGGCGUAGUGGUUACGGGUCUCCCUCCCCAGGAGAAGACUGCGGGUUCGAGUCACGUACGGAACG | ≤ 0.5
17 | GUUCCGUUGGCCUAAUGGUAACGCGUCUCCCUCCUAAGGAGAAGACAGCGGGUUCGAGUCCCGUACGGAACG | 0.596
18 | GUUCCGUUGGCGUAAUGGUAACGCGUCUCCCUCCUAAGGAGAAGGCUGCGGGUUCCAGUCCCGUACGGAACG | 0.604
19 | GUUCCGUUGGUGUAAUGGUAAUGCGUCUGCCUCUUAAGGAGAAGACUCCGGGUUCGGGUCCCGUACGGAACG | ≤ 0.5

Row | Variant | yeast fitness
20 | GUUCCGUUGGCGUAAUGGUAACGCGUCUCCCUCCUCAGGAGUGGACUGCGGGUUCGAGUCCCGUACGGAGCG | ≤ 0.5
21 | GUUCUGUUGGUGUCAUGGUAACGCGUCUCCCUCCUAAGGAGAAGACUGCGGGUUCGAGUCCCGUACGGAACG | 0.731
22 | GUUCCGUUGGCGUAAUGGUAACGCGUCUCGGAUCUAAGGAGAAGACUGCGGGUUCGAGUCCCGUUCGGAACG | ≤ 0.5
23 | GUUCCGUUGGCGUAAUGGUAACGGGUCUGCCACCUAAGGAGAAGACUGCGGCUUCGAGUCCCGUACGGAACG | ≤ 0.5
24 | GUUUCGUUGGCGUUAUGGUAACGCGUCUCCCUGCUAAGGAGAAGACUGCGGGUUCGAGUCCCGUACGGUACG | ≤ 0.5
25 | GUUCCAUUGGCGUAAUGGUAAUGCGUCUGCCUCCUAAGGAGAAGACUGCGGGUUCGAGUCCCGUACGGAACG | ≤ 0.5
26 | GUUCCGUUGGCGUAAUGGUAACGCGUCACCCUCCUAAGGAGGAGACUGCGGGUUCGGGUCCCGUACGGAACG | ≤ 0.5
27 | GUUCCGUUGGCGUAAUGGUAACGAGUCUCCUUCCUAAGGAGCAGACUGCGGGUUCGAGUCCCGUCCGGAACG | ≤ 0.5
28 | GUUCCGUUGGGGUAAUGGUAACGCGUCUCCCUCCUAAGGAGAAGACUGCGGGUUCCAGUCCCGUACUGAACG | ≤ 0.5
29 | GUUCGGUUGGCGUAAUGGUAACGCGUCUCCCUCCUAACGAGAAGACUGCGGGUUCGAGUCCCGUACGAAACG | ≤ 0.5
30 | GUUCCGUUGGCGUAAUGGUAACGCGUCUCCCUCCUAAGGAGCAGACUGCGGGUUCGGGUCCCGUACGGAACG | 0.749
31 | GUUCCGUUGGUGUUAUGGUAACGCGUCUCCCUCCUAAGGGGCGGACUGCGGGUUCGAGUCCCGUACGGAACG | ≤ 0.5
32 | GUUCUGUUGGUGUAAUGGUAACGCGUCUCCCUCCUAAGGAGAAGAUUGCGGGUUCGAGUCCCGUUCGGUACG | 0.563
33 | GUUCCGUUGGCGUAAUGGUAACGCGUCUCGCUCGUAGGGAGAAGGCUGCGGGUUCGAGUCCCGUACGGAACG | ≤ 0.5
34 | GUUCGGUUGGCAUAAUGGUAACGCGUCUCCCUCCUAAGGAGAAGACCGCGGGUUCGAGUCCAGUACGGAACG | ≤ 0.5
35 | GUUCGGUUGGCGUAAUGGUAACGCGUCUCCCUCCUAAGCAGAAGACUGCGGGUUCGAGUCCCGUACGGAACG | 0.675
36 | GUUCCGUUGGCGUAAUGGAAACGCGUUUCCCUCCUAAGGAGUAGGCUGCGGGUUCGAGUCCCGAACGGAACG | ≤ 0.5
37 | GUUCCGUUGGCGUAAUGGUAACGCGUGUCCCUCCUAAGGAGAAGAGUGCGGGGUCGACUCACGUACGGAACG | ≤ 0.5
38 | GUUCCGUUGGCGUAAUGGUAACGCGUCUCCCUCCUAACGACAAGACUGCGGGUUCGAGUCCCGUACGGAACG | 0.614

— the RNAGym collection of RNA variant scans (doi:10.1126/science.aae0568)
